One assay has as its target Renin (Canis familiaris). Briefly: Inhibitory concentration was measured against plasma renin from dog.
`CC(C)CC(NC(=O)C(Cc1c[nH]cn1)NC(=O)C(CC(=O)N1CCOCC1)Cc1cccc2ccccc12)C(O)C(=O)NC(C)C` (stereo not given) showed an IC50 of 1.1 µM.

Turning to `CC(C)CC(NC(=O)C(Cc1cnc[nH]1)NC(=O)C(CC(=O)N1CCOCC1)Cc1cccc2ccccc12)C(O)CC(=O)OC(C)C` (stereo not given), the IC50 was 0.35 µM.

Compound `COC(=O)C(O)C(CC(C)C)NC(=O)C(Cc1c[nH]cn1)NC(=O)C(CC(=O)N(C)C)Cc1cccc2ccccc12` (stereo not given) yielded an IC50 of 0.64 µM.

In the case of `COC(=O)C(O)C(CC(C)C)NC(=O)C(Cc1c[nH]cn1)NC(=O)C(CC(=O)NCCc1ccccc1)Cc1cccc2ccccc12` (stereo in doubt), the IC50 was 2.1 µM.

A further assay has as its target T1, Renin (Rattus norvegicus, UniProt P08424).
T1 sequence (P08424 whole entry): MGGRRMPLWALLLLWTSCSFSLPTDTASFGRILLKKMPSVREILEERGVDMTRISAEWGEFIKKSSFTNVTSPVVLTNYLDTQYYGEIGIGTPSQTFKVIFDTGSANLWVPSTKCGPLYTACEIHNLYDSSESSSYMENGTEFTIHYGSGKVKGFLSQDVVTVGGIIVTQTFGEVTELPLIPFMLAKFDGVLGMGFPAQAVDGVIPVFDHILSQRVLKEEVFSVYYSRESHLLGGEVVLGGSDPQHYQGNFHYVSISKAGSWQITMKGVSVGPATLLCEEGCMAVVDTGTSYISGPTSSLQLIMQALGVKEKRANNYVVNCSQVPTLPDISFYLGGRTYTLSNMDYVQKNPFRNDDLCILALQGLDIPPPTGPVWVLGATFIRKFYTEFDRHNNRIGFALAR
As to the kind of experiment: Inhibitory concentration was measured against plasma renin from rat.
As for `CC(C)CC(NC(=O)C(Cc1c[nH]cn1)NC(=O)C(CC(=O)N1CCOCC1)Cc1cccc2ccccc12)C(O)C(=O)NC(C)C` (stereo not given), half-maximal inhibition (IC50) required 4.4 µM.

On to `CC(C)CC(NC(=O)C(Cc1cnc[nH]1)NC(=O)C(CC(=O)N1CCOCC1)Cc1cccc2ccccc12)C(O)CC(=O)OC(C)C` (stereo not given), for which the half-inhibitory concentration (IC50) is greater than 100 µM.

For `COC(=O)C(O)C(CC(C)C)NC(=O)C(Cc1c[nH]cn1)NC(=O)C(CC(=O)N(C)C)Cc1cccc2ccccc12` (stereo not given), the IC50 was greater than 100 µM.

As for `COC(=O)C(O)C(CC(C)C)NC(=O)C(Cc1c[nH]cn1)NC(=O)C(CC(=O)NCCc1ccccc1)Cc1cccc2ccccc12` (stereo in doubt), the IC50 was greater than 100 µM.

In the next assay the target is T2, Renin (Homo sapiens, UniProt P00797).
T2 sequence (P00797 whole entry): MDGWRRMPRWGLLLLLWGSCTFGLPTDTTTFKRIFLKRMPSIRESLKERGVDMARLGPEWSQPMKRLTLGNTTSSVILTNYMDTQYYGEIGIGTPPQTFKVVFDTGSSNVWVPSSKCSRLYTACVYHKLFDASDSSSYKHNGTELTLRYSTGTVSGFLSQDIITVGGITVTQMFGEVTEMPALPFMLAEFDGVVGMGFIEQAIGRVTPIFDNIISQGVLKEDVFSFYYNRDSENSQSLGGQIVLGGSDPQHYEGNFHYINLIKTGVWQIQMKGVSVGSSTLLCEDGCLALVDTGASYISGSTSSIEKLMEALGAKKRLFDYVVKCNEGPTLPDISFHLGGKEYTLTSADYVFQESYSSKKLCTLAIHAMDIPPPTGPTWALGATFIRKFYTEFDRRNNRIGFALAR
Briefly: Inhibitory concentration was measured against plasma renin from human. Format: cell-free. In outline:
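Human plasma containing EDTA-2Na (14 mM) and neomycin sulfate (0.3%) was mixed with 0.5 M phosphate buffer pH 7.0, Phe-Ala-Pro and inhibitor in DMSO. Incubation ran 60 min at 37 °C, then angiotensin I generated was quantified by radioimmunoassay. IC50 refers to inhibition of plasma renin activity.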
Take `CC(C)CC(NC(=O)C(Cc1c[nH]cn1)NC(=O)C(CC(=O)N1CCOCC1)Cc1cccc2ccccc12)C(O)C(=O)NC(C)C` (stereo not given): the IC50 was determined as 0.13 µM.

Compound `CC(C)CC(NC(=O)C(Cc1cnc[nH]1)NC(=O)C(CC(=O)N1CCOCC1)Cc1cccc2ccccc12)C(O)CC(=O)OC(C)C` (stereo not given) displayed an IC50 of 0.066 µM.

With `COC(=O)C(O)C(CC(C)C)NC(=O)C(Cc1c[nH]cn1)NC(=O)C(CC(=O)N(C)C)Cc1cccc2ccccc12` (stereo not given), the half-inhibitory concentration (IC50) is 0.025 µM.

`COC(=O)[C@H](O)C(CC(C)C)NC(=O)C(Cc1cnc[nH]1)NC(=O)C(CC(=O)NCCc1ccccc1)Cc1cccc2ccccc12` (single isomer, unassigned; (+)) came in with a half-maximal inhibitory concentration (IC50) of 0.077 µM.

In the case of `COC(=O)C(O)C(CC(C)C)NC(=O)C(Cc1c[nH]cn1)NC(=O)C(CC(=O)NCCc1ccccc1)Cc1cccc2ccccc12` (stereo in doubt), the IC50 was found to be 0.09 µM.

A further assay deals with T2, Renin. Briefly: Inhibitory concentration against human renin.
In turn, `CC(C)CC(NC(=O)C(Cc1c[nH]cn1)NC(=O)C(CC(=O)N1CCOCC1)Cc1cccc2ccccc12)C(O)C(=O)NC(C)C` (stereo not given) returned an IC50 of 0.13 µM.

In the case of `CC(C)CC(NC(=O)C(Cc1cnc[nH]1)NC(=O)C(CC(=O)N1CCOCC1)Cc1cccc2ccccc12)C(O)CC(=O)OC(C)C` (stereo not given), the IC50 came to 0.18 µM.

Take `COC(=O)C(O)C(CC(C)C)NC(=O)C(Cc1c[nH]cn1)NC(=O)C(CC(=O)N(C)C)Cc1cccc2ccccc12` (stereo not given): the IC50 is 0.078 µM.

In the case of `COC(=O)[C@@H](O)C(CC(C)C)NC(=O)C(Cc1c[nH]cn1)NC(=O)C(CC(=O)NCCc1ccccc1)Cc1cccc2ccccc12` (single isomer, unassigned; (+)), 1.3 µM corresponded to half-maximal inhibition (IC50).

`COC(=O)[C@H](O)C(CC(C)C)NC(=O)C(Cc1cnc[nH]1)NC(=O)C(CC(=O)NCCc1ccccc1)Cc1cccc2ccccc12` (single isomer, unassigned; (+)) registered an IC50 of 0.031 µM.

For `COC(=O)C(O)C(CC(C)C)NC(=O)C(Cc1c[nH]cn1)NC(=O)C(CC(=O)NCCc1ccccc1)Cc1cccc2ccccc12` (stereo in doubt), the IC50 is 0.078 µM.

Compound `COC(=O)C(O)C(CC(C)C)NC(=O)C(Cc1c[nH]cn1)NC(=O)C(CC(=O)NCCc1ccccc1)Cc1cccc2ccccc12` (stereo in doubt; 12) registered an IC50 greater than 100 µM.

By IC50 is commonly meant the concentration at which inhibition is half-maximal. Read a low IC50 as greater potency in that assay.

Source of the values: ChEMBL document CHEMBL1124071, “New human renin inhibitors containing an unnatural amino acid, norstatine” (J Med Chem, 1988).
